Screening data (PubChem)
An excerpt weighted towards active compounds, which were near 1.1% of everything screened.
NR2E3 ag-1: agonists of human NR2E3 nuclear receptor. AID 602229. Q9Y5X4. inhibition of corepressor binding, % at 3.98 µM. 360,000 tested, 0.35% active. CHO-S Gal4-NCOR/VP16-NR2E3 two-hybrid, luciferase;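 active = inhibition above the mean of all tested compounds plus 3 SD, cut at about 70% in these data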;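 also: 0% = DMSO with NR2E3 transfected cells and 100% = cells lacking NR2E3 construct; higher means lower luciferase signal from less NR2E3 corepressor binding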
HCV core dimer: blocks dimerization of HCV core protein; TR-FRET GST/Flag-core106 dimerization, 1536-well; inhibition, % at 5 µM; 300,000 tested, 0.33% active;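 active = inhibition above the mean of all tested compounds plus 3 SD, set per screening campaign, cut at about 45% in these data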
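Assay system: Tagged HCV core106 pair (GST and Flag) | Buffer or medium: KF-containing HEPES buffer, pH 7.45, DTT, CHAPS, BSA | Also added: Eu donor and XL665 acceptor anti-tag antibodies | Dosing: One concentration, 5 µM, in 0.5% DMSO | Timing: 4 h at 22.5 °C | Technique: TR-FRET 671 and 617 nm emission | Repeats: Singlicate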
DAGLB inh: diacylglycerol lipase beta (human) inhibition | HEK293T DAGLB membrane lysate, EnzChek fluorogenic substrate | inhibition, % at 5.17 µM | Q8NCG7 | 340,000 tested, 0.059% active | AID 504411; in the data active = inhibition above about 34%;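 also: 0% = enzyme with vehicle and 100% = wells lacking enzyme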
Target sequence (Q8NCG7 whole entry, looked up): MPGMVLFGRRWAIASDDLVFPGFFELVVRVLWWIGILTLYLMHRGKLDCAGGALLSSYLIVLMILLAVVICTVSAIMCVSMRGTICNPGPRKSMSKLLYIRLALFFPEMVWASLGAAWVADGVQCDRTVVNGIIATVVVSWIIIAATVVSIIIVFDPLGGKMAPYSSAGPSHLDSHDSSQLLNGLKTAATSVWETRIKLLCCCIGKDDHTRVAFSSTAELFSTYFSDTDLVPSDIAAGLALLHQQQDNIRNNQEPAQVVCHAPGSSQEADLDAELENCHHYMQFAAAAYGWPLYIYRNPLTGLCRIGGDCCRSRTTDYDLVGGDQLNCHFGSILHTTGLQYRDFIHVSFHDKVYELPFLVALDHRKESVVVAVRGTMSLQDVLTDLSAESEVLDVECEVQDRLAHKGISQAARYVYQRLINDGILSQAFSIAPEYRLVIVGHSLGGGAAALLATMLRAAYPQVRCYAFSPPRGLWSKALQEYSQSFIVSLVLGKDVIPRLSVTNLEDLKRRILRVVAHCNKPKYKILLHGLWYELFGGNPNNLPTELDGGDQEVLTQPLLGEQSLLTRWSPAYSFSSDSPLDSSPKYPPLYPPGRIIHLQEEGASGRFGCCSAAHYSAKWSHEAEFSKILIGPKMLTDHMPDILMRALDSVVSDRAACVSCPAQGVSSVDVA
MT1-MMP act inh: inhibitors of human MT1-MMP activation; GFP/RFP ratio change, % at 20 µM; HT1080 RFP-PRO-GFP cells, GFP/RFP ratio fluorescence, overnight; percent of plate control window, DMSO zero; 360,000 tested, 0.061% active;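 active = GFP/RFP ratio change of at least 30% with cell ATP level not reduced by more than half and red fluorescence within 50% of control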
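Assay system – RFP-PRO-GFP reporter HT1080 cells · Compound dosing – single dose of 20 µM compound, 1% DMSO final · Incubation – overnight compound exposure at 37 °C · Measure – GFP/RFP fluorescence ratio · Benchmarks – DMSO wells and RFP-L50D-GFP cells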
NR2E3 ag-2: activates human photoreceptor nuclear receptor NR2E3. Q9Y5X4. GST-NR2E3/biotin-RetCOR TR-FRET, 1536-well. inhibition of corepressor binding, % at 4.78 µM. 320,000 tested, 0.12% active. AID 2300;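 active = percent inhibition above the cutoff of mean plus 3 SD of all tested compounds, set per screening campaign, cut at about 20% in these data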;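 also: 0% = DMSO wells and 100% = biotin wells as full block of FRET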
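Material – GST-tagged NR2E3 plus biotinylated RetCOR corepressor · Quantity – NR2E3 fusion 1.35 nM · Times – 5 h incubation at 4 °C · Medium – pH 7.5 Tris-based buffer · Technique – TR-FRET, Eu(K)-anti-GST donor, streptavidin-D2 acceptor, ex 340, em 617/671 nm · Benchmarks – high control biotin, low control 0.6% DMSO · Format – 1536-well plates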
Vif inh: blocks HIV Vif function; inhibition, % at 7.49 µM; 340,000 tested, 0.35% active; HEK293T cells, Vif self-association by quenched fluorescence, imaging, 24 h; AID 602346; in the data active = inhibition above about 50%, passing the limit was not always enough; inconclusive = no clear call, values can overlap the other calls; inactive = below about 31%
NR2E3 ag conf: confirmation of human NR2E3 agonists | shares compounds with NR2E3 ag-1 | CHO-S mammalian two-hybrid NR2E3-NCOR, luciferase luminescence | inhibition, % at 3.98 µM | 2,300 tested, 51% active | AID 624378;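 active = average inhibition above a cutoff equal to the mean inhibition of all tested compounds plus one SD, cut at about 70% in these data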;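 also: 0% = DMSO in NR2E3 cells and 100% = DMSO in cells lacking NR2E3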
VP16 counter: GAL4-VP16 reporter inhibition in NR2E3 agonist counterscreen. inhibition, % at 3.98 µM. 2,300 tested, 29% active. CHO-S GAL4-VP16 luciferase reporter, luminescence. shares compounds with NR2E3 ag-1;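 active = mean inhibition above a cutoff equal to the average over all tested compounds plus one standard deviation, cut at about 70% in these data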;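 also: luciferase from a UAS reporter driven by GAL4-VP16 transactivation; 0% = DMSO with VP16-transfected cells and 100% = DMSO with cells lacking VP16; higher means less reporter light so more repression of VP16 activity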
The depositor's hits bear a star; ? = inconclusive; / = not tested or not shown.

SMILES	NR2E3 ag-1	HCV core dimer	DAGLB inh	MT1-MMP act inh	NR2E3 ag-2	Vif inh	NR2E3 ag conf	VP16 counter
O=C(c1cc(COc2ccc3ncccc3c2)on1)N1CCC[C@H]1CO	80.6*	-15.0	2.9	1.2	3.8	/	38.5	51.0
Cc1cccc(C)c1NS(=O)(=O)c1ccc(-c2cnc(C3CC3)o2)cc1	70.2*	-7.8	1.4	6.0	1.6	-1.6	54.9	20.7
Oc1ccc(Cl)cc1Sc1cc(Cl)ccc1O	60.8	/	3.8	2.0	/	-20.4	100.2*	66.1
O=S(=O)(Nc1cccnc1)c1ccccc1	-23.7	-5.7	-3.0	3.6	2.5	-0.7	/	/
CC(C)n1c(-c2ccc(C(C)(C)C)cc2)n[nH]c1=S	79.4*	3.6	0.4	-0.9	2.3	/	83.7*	69.5
CC1(C)COC(Cc2ccccc2)=N1	3.3	/	-1.1	2.3	/	-11.4	/	/
COc1ccc(/C(C)=N/NC(=S)NCCc2ccccc2)c(O)c1	48.5	6.6	2.0	2.3	2.2	-4.2	-17.7	-1.2
O=C(/C=C/c1ccccc1)c1ccc2c(c1)OCO2	-65.4	6.5	-8.7	/	0.9	2.2	/	/
O=C(COC(=O)c1ccc(Br)o1)Nc1ccc(N2CCOCC2)cc1	-40.0	/	-0.2	-1.0	3.7	-3.7	/	/
COCC1CCCN(C(=O)c2cc(COc3ccc4ncccc4c3)on2)C1 (stereo unspecified)	105.1*	-1.2	2.1	5.3	1.6	-36.8	94.5*	87.0*
Nc1nc2c(nnn2C2CC(O)C(CO)O2)c(=O)[nH]1 (stereo unspecified)	65.2	/	/	-11.5	/	/	-1.7	16.7
CC1(C(=O)NS(=O)(=O)c2cccc(F)c2)CCN1C(=O)c1ccco1 (stereo unspecified)	-2.6	/	/	2.1	/	-5.2	/	/
CCOC(=O)C(C)On1c(-n2nc(C)cc2C)nc2ccccc2c1=O (stereo unspecified)	-7.2	0.1	0.9	-0.8	0.1	-3.9	/	/
O=C(Nc1ccncc1)Nc1cccc(C(F)(F)F)c1	14.9	9.1	-2.4	-7.9	1.2	-1.3	/	/
Cc1ccccc1C(=O)N/N=C/c1ccc([N+](=O)[O-])s1	10.6	-5.7	1.0	-9.7	3.9	-7.3	/	/
Cc1cc(C(=O)NCC(=O)OCC(=O)N(C(C)C)C(C)C)ccc1[N+](=O)[O-]	1.5	-2.6	-1.8	6.7	-0.5	/	/	/
CCOC(=O)C1=C[C@@H](C2CCCCC2)N(S(=O)(=O)c2ccc([N+](=O)[O-])cc2)[C@H]1c1ccccc1	74.3*	/	/	-3.5	/	21.5	51.8	43.0
Cc1cc(C)c2nc(Cl)c(Cl)nc2c1	-7.5	6.3	1.3	-1.2	2.8	16.2	/	/
Cc1cccnc1CN1CCN(C(=O)c2cc(COc3ccc4ncccc4c3)on2)CC1	78.3*	-1.9	2.1	-15.8	-5.8	-11.5	99.0*	87.8*
Cc1cc(C)c(C)c(OCC(O)CN2CCN(c3ccccn3)CC2)c1 (stereo unspecified)	-36.7	-4.0	-11.4	1.5	1.4	-5.2	/	/
CCOC(=O)C1CCCN(CC(=O)Nc2c(C(=O)OC)[nH]c3ccc(C)cc23)C1 (stereo unspecified)	-17.2	1.0	-1.4	-5.2	4.0	4.2	/	/
CCc1cccc2sc(N3CCN(C(=O)c4ccc([N+](=O)[O-])o4)CC3)nc12	90.5*	-2.9	-4.5	-3.6	-1.7	-13.9	76.2*	13.2
CC(C)[C@H](NC(=O)N1CC(=O)Nc2ccccc21)C(=O)N1CCC[C@@H]1C(=O)O	13.7	-2.2	-1.7	4.3	2.6	-5.2	/	/
O=C(OCCN1C(=O)c2cccc3c(N4CCOCC4)ccc(c23)C1=O)c1ccccc1Cl	51.8	2.0	-14.8	-211.8	4.0	-11.8	92.6*	91.6*
Cc1nc2ccc(S(=O)(=O)Nc3cccc(-c4nc5cccnc5s4)c3)cc2s1	70.6*	7.0	1.6	1.8	6.2	6.7	75.5*	45.3
SMILES	NR2E3 ag-1	HCV core dimer	DAGLB inh	MT1-MMP act inh	NR2E3 ag-2	Vif inh	NR2E3 ag conf	VP16 counter
CCn1c(Sc2ccc([N+](=O)[O-])cn2)nnc1-c1ccco1	-2.1	-0.9	0.1	-2.2	-0.7	1.3	/	/
CSCCC(NC(=O)c1ccco1)C(=O)Nc1ccc(C)c(S(=O)(=O)N2CCOCC2)c1 (stereo unspecified)	-2.1	-0.9	1.8	4.1	-2.0	/	/	/
COc1ccc(NC(=O)c2cc(C3CCCCN3S(=O)(=O)c3ccccc3)on2)c(C)c1 (stereo unspecified)	-4.0	/	/	0.7	/	4.1	/	/
Cc1ccc(N=c2c([N+](=O)[O-])nn(-c3ccc4c(c3)OCCO4)n2O)cc1F	81.8*	10.0	5.5	1.9	1.2	-4.7	62.6	48.9
Cc1nc2cc(F)ccc2n1C1CCN(C(=O)c2c(F)cccc2F)CC1	-7.3	-2.2	0.9	-1.2	-0.2	-5.7	/	/
CC(=O)c1ccc(NC(=O)CSc2nnc(-c3ccco3)c(-c3ccco3)n2)cc1	-47.1	36.1	-0.7	-7.1	0.0	19.9	/	/
COc1ccc2c(c1OC)C(=O)N(c1cccc(/C=C/C(=O)O)c1)C2	-41.5	0.9	-1.4	-2.1	-3.3	-12.4	/	/
N#CCc1ccc(NC(=O)/C=C/c2ccc([N+](=O)[O-])o2)cc1	49.8	/	1.9	-41.6	/	-2.7	61.0	30.6
CNC(=S)NN=C(C)CCCC(C)=NNC(=S)NC	48.2	/	3.2	1.9	/	7.2	-2.2	-7.5
COc1ccc(CNC(=O)c2cccc3c(-c4ccc(F)c(F)c4)coc23)cc1OC	60.7	/	/	15.0	/	-38.9	79.5*	47.6
O=C(NNc1ccccc1)OCc1ccccc1	-21.9	/	-12.7	2.1	/	-3.8	/	/
COc1ccccc1NC(=S)NC1CCCC1	4.1	0.2	-0.3	-0.9	2.4	-4.4	/	/
O=C(Nc1cnccn1)Nc1cccc(Cl)c1Cl	6.5	2.8	4.5	-7.4	0.5	-1.1	/	/
Cc1ccc(S(=O)(=O)NCCC2=CCCCC2)cc1C(N)=O	75.0*	5.1	-1.2	-1.6	-0.9	-21.0	83.8*	62.0
Cc1cc(=O)[nH]c(SCc2cccc3ccccc23)n1	71.2*	4.7	-0.9	-0.1	-1.5	14.1	79.7*	57.0
Cc1ccc(CNS(=O)(=O)c2ccc(-c3cnc(C4CC4)o3)cc2)cc1	70.5*	-8.1	-6.9	0.7	0.7	0.6	55.2	34.7
COc1ccc(Cc2c(-c3ccc(F)cc3)nc3cc(C)c(Br)c(C)n23)c(C)c1	-13.1	/	/	-0.3	/	/	/	/
CN(C(=O)OC(C)(C)C)c1ccc(-c2nc3ccccc3s2)cc1	89.1*	-2.0	-14.4	5.9	1.7	-7.8	85.5*	77.5*
Cc1cc(CSc2nc(C)cc(=O)[nH]2)c2ncccc2c1	85.8*	1.2	-0.6	1.1	-3.2	-4.0	93.6*	72.3*
